Changes are numbered by the printed parent chain.
Columns and labels:
[1] = molecular target: T1, Nonstructural protein 5A (Hepatitis C virus) (UniProt Q5L478); assay: Inhibition of NS5A in HCV genotype 1a infected in HuH7 replicon cells assessed as decrease in viral replication after 3 days by RT-PCR method; assay type: cell-based; settings: Hepatitis C virus subtype 1a
T1 sequence (whole entry): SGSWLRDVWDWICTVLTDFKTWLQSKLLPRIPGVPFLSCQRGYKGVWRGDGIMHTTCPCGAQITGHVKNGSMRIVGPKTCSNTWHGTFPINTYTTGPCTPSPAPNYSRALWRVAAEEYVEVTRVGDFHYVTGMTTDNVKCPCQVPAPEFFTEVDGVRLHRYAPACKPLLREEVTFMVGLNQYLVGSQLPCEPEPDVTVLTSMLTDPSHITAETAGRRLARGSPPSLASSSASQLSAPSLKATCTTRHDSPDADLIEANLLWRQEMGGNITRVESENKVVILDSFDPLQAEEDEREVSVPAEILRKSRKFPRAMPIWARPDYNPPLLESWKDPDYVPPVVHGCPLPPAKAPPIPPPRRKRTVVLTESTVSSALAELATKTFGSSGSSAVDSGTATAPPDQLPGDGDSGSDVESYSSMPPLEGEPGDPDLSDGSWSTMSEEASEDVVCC

[2] = molecular target: T1, Nonstructural protein 5A (Hepatitis C virus); assay: Inhibition of NS5A in HCV genotype 1b infected in HuH7 replicon cells assessed as decrease in viral replication after 3 days by RT-PCR method; assay type: cell-based; settings: Hepatitis C virus subtype 1b
[3] = molecular target: T1, Nonstructural protein 5A (Hepatitis C virus); assay: Inhibition of NS5A L31M mutant in HCV genotype 2b infected in HuH7 replicon cells assessed as decrease in viral replication after 3 days by RT-PCR method; assay type: cell-based; settings: Hepatitis C virus subtype 2b
[4] = molecular target: T1, Nonstructural protein 5A (Hepatitis C virus); assay: Inhibition of NS5A in HCV genotype 3a infected in HuH7 replicon cells assessed as decrease in viral replication after 3 days by RT-PCR method; assay type: cell-based; settings: Hepatitis C virus subtype 3a
[5] = molecular target: T1, Nonstructural protein 5A (Hepatitis C virus); assay: Inhibition of NS5A in HCV genotype 4a infected in HuH7 replicon cells assessed as decrease in viral replication after 3 days by RT-PCR method; assay type: cell-based; settings: Hepatitis C virus subtype 4a
[6] = test system: T2, Nonstructural protein 5A (Hepatitis C virus), Q5L478 [Y93H]; assay: Inhibition of NS5A Y93H mutant in HCV genotype 1a infected in HuH7 replicon cells assessed as decrease in viral replication after 3 days by RT-PCR method; assay type: cell-based; settings: Hepatitis C virus subtype 1a
T2 sequence (whole entry): T1 sequence (whole entry) with Y93H

[7] = molecular target: T1, Nonstructural protein 5A (Hepatitis C virus); assay: Inhibition of NS5A L31V mutant in HCV genotype 1a infected in HuH7 replicon cells assessed as decrease in viral replication after 3 days by RT-PCR method; assay type: cell-based; settings: Hepatitis C virus subtype 1a
[8] = test system: Hepatitis C virus subtype 1a; assay: Resistance ratio of EC90 for NS5A L31V mutant in HCV genotype 1a infected in HuH7 replicon cells to EC90 for NS5A in HCV genotype 1a infected in HuH7 replicon cells; assay type: cell-based
[9] = test system: Hepatitis C virus subtype 1a; assay: Resistance ratio of EC90 for NS5A Y93H mutant in HCV genotype 1a infected in HuH7 replicon cells to EC90 for NS5A in HCV genotype 1a infected in HuH7 replicon cells; assay type: cell-based
[10] = Resistance ratio of EC90 for NS5A in HCV genotype 1b infected in HuH7 replicon cells to EC90 for NS5A in HCV genotype 1a infected in HuH7 replicon cells; assay type: cell-based
[11] = Resistance ratio of EC90 for NS5A L31M mutant in HCV genotype 2b infected in HuH7 replicon cells to EC90 for NS5A in HCV genotype 1a infected in HuH7 replicon cells; assay type: cell-based
[12] = Resistance ratio of EC90 for NS5A in HCV genotype 3a infected in HuH7 replicon cells to EC90 for NS5A in HCV genotype 1a infected in HuH7 replicon cells; assay type: cell-based
[13] = Resistance ratio of EC90 for NS5A in HCV genotype 4a infected in HuH7 replicon cells to EC90 for NS5A in HCV genotype 1a infected in HuH7 replicon cells; assay type: cell-based
[14] = Half life in Wistar Han rat at 2 mg/kg, iv by LC/MS method; assay type: ADME, organism-based; settings: in vivo
How it was run: (§1)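 Male Wistar Han rats, two per group, dosed IV at 2 mg/kg in 60% PEG200. Plasma was obtained by centrifuging the blood, and compound concentrations were measured by LC/MS.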

[15] = Clearance in Wistar Han rat at 2 mg/kg, iv by LC/MS method; assay type: ADME, organism-based; settings: in vivo; how it was run: as §1
[16] = AUC in Wistar Han rat at 10 mg/kg, po by LC/MS method; assay type: ADME, organism-based; settings: in vivo
How it was run: (§2)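 Male Wistar Han rats, two per dosing group, dosed orally at 10 mg/kg in 10% TWEEN. Plasma was separated from collected blood by centrifugation and analysed by LC/MS.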

[17] = Cmax in Wistar Han rat at 10 mg/kg, po by LC/MS method; assay type: ADME, organism-based; parameters: dose 10 mg/kg, route oral; settings: in vivo; how it was run: as §2
[18] = Drug level in Wistar Han rat at 10 mg/kg, po measured at 24 hrs by LC/MS method; assay type: ADME, organism-based; settings: in vivo, read-out: Drug uptake; how it was run: as §2
[19] = Oral bioavailability in Wistar Han rat at 10 mg/kg by LC/MS method; assay type: ADME, organism-based; settings: in vivo; how it was run: as §2

| Structure (SMILES) | EC90 [1] [pM] | EC90 [2] [pM] | EC90 [3] [pM] | EC90 [4] [pM] | EC90 [5] [pM] | EC90 [6] [pM] | EC90 [7] [pM] | Ratio [8] | Ratio [9] | Ratio [10] | Ratio [11] | Ratio [12] | Ratio [13] | half-life [14] [h] | clearance [15] [mL/min/kg] | AUC [16] [µM·h] | Cmax [17] [nM] | concentration at 24 h [18] [nM] | bioavailability [19] [%] |
| --- | --- | --- | --- | --- | --- | --- | --- | --- | --- | --- | --- | --- | --- | --- | --- | --- | --- | --- | --- |
| COC(=O)N[C@H](C(=O)N1CCC[C@H]1c1ncc(-c2cc(F)c3c(c2)O[C@@H](c2ccc(C(F)F)s2)n2c-3cc3cc(-c4cnc([C@@H]5CCCN5C(=O)[C@@H](NC(=O)OC)C5CCOCC5)[nH]4)ccc32)[nH]1)C(C)C | 4 | 6 | 16 | 10 | 4 | 15 | 5 | < 10 | < 10 | < 10 | < 10 | < 10 | < 10 | – | – | – | – | – | – |
| COC(=O)N[C@H](C(=O)N1CCC[C@H]1c1ncc(-c2cc(F)c3c(c2)O[C@@H](c2cc4ccccc4s2)n2c-3cc3cc(-c4cnc([C@@H]5CCCN5C(=O)[C@@H](NC(=O)OC)C5CCOCC5)[nH]4)ccc32)[nH]1)C(C)C | 5 | 3 | 57 | 11 | 4 | 111 | 8 | – | 20 | – | – | – | – | – | – | – | – | – | – |
| COC(=O)N[C@H](C(=O)N1CCC[C@H]1c1ncc(-c2cc(F)c3c(c2)O[C@@H](c2ccc4c(c2)CCCO4)n2c-3cc3cc(-c4cnc([C@@H]5CCCN5C(=O)[C@@H](NC(=O)OC)C5CCOCC5)[nH]4)ccc32)[nH]1)C(C)C | 5 | 3 | 1070 | 9 | 6 | 356 | 7 | < 10 | < 10 | < 10 | < 10 | < 10 | < 10 | – | – | – | – | – | – |
| COC(=O)N[C@H](C(=O)N1CCC[C@H]1c1ncc(-c2cc(F)c3c(c2)O[C@@H](c2ccc(C4CC4)s2)n2c-3cc3cc(-c4cnc([C@@H]5CCCN5C(=O)[C@@H](NC(=O)OC)C5CCO[C@@H](C)C5)[nH]4)ccc32)[nH]1)C(C)C (stereo partly drawn) | 5 | 7 | 23 | 8 | 7 | 13 | 2 | – | – | – | – | – | – | 5.5 | 11 | 0.19 | 21 | 1 | 1.3 |
| CCCc1ncc([C@@H]2Oc3cc(-c4cnc([C@@H]5CCCN5C(=O)[C@@H](NC(=O)OC)C(C)C)[nH]4)cc(F)c3-c3cc4cc(-c5cnc([C@@H]6CCCN6C(=O)[C@@H](NC(=O)OC)[C@@H]6CCOC(C)(C)C6)[nH]5)ccc4n32)s1 | 4 | 5 | 15 | 8 | 6 | 18 | 6 | – | – | – | – | – | – | 4.5 | 21 | 0.08 | 20 | 1 | 1 |
| COC(=O)N[C@H](C(=O)N1CCC[C@H]1c1ncc(-c2cc(F)c3c(c2)O[C@@H](c2cnc(C4CC4)s2)n2c-3cc3cc(-c4cnc([C@@H]5CCCN5C(=O)[C@@H](NC(=O)OC)[C@@H]5CCOC(C)(C)C5)[nH]4)ccc32)[nH]1)C(C)C | 6 | 6 | 15 | 15 | 7 | 29 | 6 | – | – | – | – | – | – | 4 | 9 | 0.51 | 60 | 4 | 2.8 |
| COC(=O)N[C@H](C(=O)N1CCC[C@H]1c1ncc(-c2cc(F)c3c(c2)O[C@@H](c2ccc(C4CC4)s2)n2c-3cc3cc(-c4cnc([C@@H]5CCCN5C(=O)[C@@H](NC(=O)OC)C5CC6CCC(C5)O6)[nH]4)ccc32)[nH]1)C(C)C (stereo partly drawn) | 5 | 4 | 19 | 12 | 8 | 28 | 6 | – | – | – | – | – | – | 3.9 | 13 | 0.33 | 24 | 3 | 2.5 |
| COC(=O)N[C@H](C(=O)N1CCC[C@H]1c1ncc(-c2cc(F)c3c(c2)O[C@@H](c2ccc(C4CC4)s2)n2c-3cc3cc(-c4cnc([C@@H]5CCCN5C(=O)[C@@H](NC(=O)OC)C5CCOC6(CC6)C5)[nH]4)ccc32)[nH]1)C(C)C (stereo partly drawn) | 6 | 4 | 36 | 8 | 4 | 49 | 7 | – | – | – | – | – | – | 5.7 | 5 | 0.58 | 57 | 4 | 1.9 |
| COC(=O)N[C@H](C(=O)N1CCC[C@H]1c1ncc(-c2cc(F)c3c(c2)O[C@@H](c2ccc(C4CC4)s2)n2c-3cc3cc(-c4cnc([C@@H]5CCCN5C(=O)[C@@H](NC(=O)OC)C5CCO[C@H](C)C5)[nH]4)ccc32)[nH]1)C(C)C (stereo partly drawn) | 4 | 4 | 14 | 7 | 10 | 9 | 3 | – | – | – | – | – | – | 4.7 | 11 | 0.21 | 25 | 1 | 1.4 |
| CCc1ccc([C@@H]2Oc3cc(-c4cnc([C@@H]5CCCN5C(=O)[C@@H](NC(=O)OC)C(C)C)[nH]4)cc(F)c3-c3cc4cc(-c5cnc([C@@H]6CCCN6C(=O)[C@@H](NC(=O)OC)[C@@H]6CCOC(C)(C)C6)[nH]5)ccc4n32)s1 | 5 | 6 | 28 | 9 | 7 | 38 | 3 | – | – | – | – | – | – | 5.2 | 8 | 0.78 | 110 | 4 | 3.5 |
| COC(=O)N[C@H](C(=O)N1CCC[C@H]1c1ncc(-c2ccc3c(c2)cc2n3[C@H](c3ccc(C4CC4)s3)Oc3cc(-c4cnc([C@@H]5CCCN5C(=O)[C@@H](NC(=O)OC)[C@@H]5CCOC(C)(C)C5)[nH]4)cc(F)c3-2)[nH]1)C(C)C | 6 | 5 | 31 | 13 | 4 | 36 | 1 | – | – | – | – | – | – | 6 | 9 | 0.45 | 40 | 4 | 2 |
